# Bioassay records deposited in PubChem BioAssay by several laboratories.
# Hits are enriched below; roughly 5.3% of the tested compounds scored in any of these assays.
# Calb FLC = affects C. albicans growth with fluconazole; C. albicans CaCi-2 (fluconazole-resistant clinical isolate) + fluconazole, Alamar Blue growth, 48 h; 300,000 compounds, 0.57% hits; growth inhibition, % (test concentration not listed);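 active = growth inhibition above about 58% in most replicates, limit read from the data, passing the limit was not always enough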;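 note: all wells also contain fluconazole at 8 µg/ml as a sub-toxic cotreatment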
# Mdm2-MdmX inh = disrupts the human Mdm2-MdmX interaction. SaOS-2 split-luciferase Mdm2/MdmX complementation, luminescence. 330,000 compounds, 3% hits. O15151+Q00987. AID 485346. inhibition, % at 8 µM;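 active = inhibition of at least 50% at 8 µM in the primary screen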
# Beta cell apopt = blocks beta cell apoptosis. INS-1E cytokine-induced death, ATP luminescence, 48 h; percent of positive-control rescue, neutral wells zero. protection from apoptosis, % (test concentration not listed). 300,000 compounds, 0.8% hits;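 active = Every replicate reaches about 75%, or at least half do and their mean reaches it too, limit read from the data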;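 note: higher means more ATP so stronger rescue from cytokine killing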
# CSC inhib = blocks cancer stem cells. cancer stem cell-like cells viability, luminescence. inhibition, % at 7.5 µM. 300,000 compounds, 1.1% hits; in the data active = inhibition above about 75%; tested in HMLE shEcad cells
# NALP3 yeast inh = inhibitors of NALP3 inflammasome in yeast | Yeast reconstituted NLRP3/ASC/caspase-1, beta-gal luminescence, 24 h | inhibition, % at 10 µM | 330,000 compounds, 0.39% hits;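 active = inhibition of 50% or more; inactive = inhibition below 50%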
# T cruzi inh = T. cruzi replication inhibition | T. cruzi beta-gal in NIH3T3, luminescence, 90 h | inhibition, % (test concentration not listed) | 300,000 compounds, 1.4% hits | AID 1885;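 active = mean inhibition across valid replicates above about 55%, limit read from the data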;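 note: signal also drops with host cell toxicity which is not excluded here; higher percent means less beta-gal luminescence so fewer parasites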
#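 assay system = mouse NIH/3T3 fibroblasts infected with β-gal-expressing T. cruzi Tulahuen C4 | input = 5,000 NIH/3T3 host cells per well | buffer or medium = DMEM plus 2% FBS | timing = 3 h host attachment, then at least 90 h co-culture | measured by = GalScreen luminescence, 60 min | evaluation = luminescence reflecting intracellular parasite burden, expressed as percent inhibition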
# A number is an active result; . = inactive; ? = inconclusive; / = no result given.
SMILES,Calb FLC,Mdm2-MdmX inh,Beta cell apopt,CSC inhib,NALP3 yeast inh,T cruzi inh
Cc1nc(C(=O)NNC(=O)c2c(-c3c(Cl)cccc3Cl)noc2C)cs1,.,.,86,.,.,.
Cc1ccc(C(C)C)cc1OCC(=O)Nc1ccc(N2CCCCC2)cc1,.,.,.,.,.,63
CN(C)CC(C)(C)CNC(=S)Nc1ccc(S(=O)(=O)N2CCOCC2)cc1,.,.,.,.,.,.
O=C(NCC1CCCN(Cc2ccc3nonc3c2)C1)c1cccc(C(F)(F)F)c1 (configuration not stated),.,.,.,.,.,58
COc1ccc(C(=O)C2CCCN(Cc3cccn3-c3cccnc3)C2)cc1OC (configuration not stated),.,.,.,.,.,.
CC1CC(C)CN(c2ncc3c(n2)CC(c2ccccc2Cl)CC3=O)C1 (configuration not stated),?,.,.,83.7,.,.
Cc1nc(SCC(=O)Nc2nc3ccccc3s2)n[nH]1,.,.,.,.,.,.
COCc1nnc(NC(=O)c2ccc(S(=O)(=O)N3CCOCC3)cc2)o1,.,.,.,.,.,.
Cc1ccc(NC(=O)c2c(-c3c(F)cccc3Cl)noc2C)cc1F,.,.,96,.,.,.
CCOc1cc(N2CCOCC2)c(OCC)cc1NC(=O)COC(=O)c1ccccc1C,.,.,.,.,.,.
O=C(COC(=O)c1cc(=O)c2ccccc2o1)Nc1cc(Cl)ccc1Cl,/,.,.,/,.,/
O=C(O)CCCCCn1c(O)c(C=C2N=c3ccccc3=N2)sc1=S,83,.,/,.,.,.
O=C(Nc1cc(-c2ccccc2)nn1C1CCCCC1)c1ccc(Cl)cc1,/,.,97.3,/,.,/
COc1ccccc1CC(Cc1nc2ccccc2[nH]1)c1nc2ccccc2[nH]1 (configuration not stated),.,.,.,/,.,.
CCOc1cc(CNCCN2CCOCC2)ccc1OCc1ccccc1Cl,.,.,.,.,.,56
O=C(N/N=C/c1ccccc1F)NC12CC3CC(CC(C3)C1)C2,.,.,.,.,.,56.8
CC(C)(C)c1ccc(-c2cn(-c3ccc(Br)cc3)c3[n+]2CCCS3)cc1,102.3,/,/,/,/,.
CCCCCCSc1ccc([C@@H]2[C@@H]3C(=O)N(C)C(=O)[C@@H]3[C@]3(C(=O)OC)CCCCN23)cc1OC,.,.,.,105,.,.
CC(=O)CCc1c(C)[nH]c2ccccc2c1=O,.,.,.,.,.,.
COc1cc(CNCc2ccncc2)cc(Br)c1OCc1ccccc1F,.,.,.,.,.,55
O=S(=O)(c1ccc(Cl)s1)N1CCCc2cccc(O)c21,68,.,.,/,.,.
O=C(O)COc1ccc(/C=C/c2nc(-c3ccccc3O)n[nH]2)cc1,.,.,/,/,.,.
CCOc1ccc(N(C)c2ccc(/C=C3/SC(=S)NC3=O)cc2)cc1,.,.,.,97,.,.
O=S1(=O)CCC(n2ncc3c2/C(=C/c2ccccc2)CC3)C1 (configuration not stated),.,.,.,.,.,.
O=C(N/N=C/c1ccccc1)c1cc(-c2ccc3c(c2)OCO3)n[nH]1,.,.,.,.,.,.
SMILES,Calb FLC,Mdm2-MdmX inh,Beta cell apopt,CSC inhib,NALP3 yeast inh,T cruzi inh
N#CC1=C(N)NC(SCc2ccccc2)=C(C#N)C12CCCC2,.,.,.,78,.,.
O=C(CC1Nc2ccccc2NC1=O)NCC1COc2ccccc2O1 (configuration not stated),.,.,.,.,.,.
Cc1ccc(-n2c(O)c(C=Nc3ccccc3-c3n[nH]c(=S)[nH]c3=O)c3ccccc3c2=O)c(C)c1,.,.,.,.,.,.
CCc1ccc(/C(C)=N\Nc2ccc([N+](=O)[O-])cc2)cc1,129,.,.,.,.,.
Cc1cnc(NC(=O)Cc2ccc(Br)cc2)s1,.,.,.,.,.,.
O=[N+]([O-])c1cccc2ccc(/C=C/c3ccc(C(F)(F)F)cc3)nc12,.,.,.,78,.,.
CC(C(=O)N(C)Cc1ccccc1)N1CCN(C/C=C/c2ccccc2)CC1 (configuration not stated),.,.,.,/,.,60
